TAAR1 antag = human TAAR1 antagonism. AID 624466. CHO RD-HGA16 TAAR1, Fluo-8 calcium fluorescence, antagonist. Q96RJ0. 1.5% of 360,000 active. inhibition, % at 3 µM;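 active = inhibition above a per-plate cutoff, the mean inhibition of test compounds on that plate plus 3 SD, cut at about 49% in these data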;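 also: 0% = DMSO plus EC80 beta-PEA response and 100% = DMSO alone without agonist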
Target sequence (Q96RJ0 whole entry, looked up): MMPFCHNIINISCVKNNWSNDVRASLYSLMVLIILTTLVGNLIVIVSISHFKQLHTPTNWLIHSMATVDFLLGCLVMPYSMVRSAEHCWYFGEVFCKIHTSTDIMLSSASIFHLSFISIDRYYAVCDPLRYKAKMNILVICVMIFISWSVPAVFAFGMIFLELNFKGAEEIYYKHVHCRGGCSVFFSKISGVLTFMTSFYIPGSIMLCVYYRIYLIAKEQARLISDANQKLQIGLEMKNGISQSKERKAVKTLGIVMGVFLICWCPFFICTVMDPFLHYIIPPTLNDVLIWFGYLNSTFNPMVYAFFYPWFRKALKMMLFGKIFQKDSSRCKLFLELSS
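Test system: CHO RD-HGA16 cells bearing hTAAR1 | Reagent: β-PEA, EC80 | Compound dosing: 3 µM, single point | Schedule: Dye loading 75 min at 37 °C, then 30 min room temperature | Signal: Calcium fluorescence with Fluo-8 | Evaluation: Percent inhibition of PEA-evoked calcium signal, max/basal emission ratio | Control set: DMSO-only wells and EC80 β-PEA-stimulated wells | Repeats: Singlicate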
TAAR1 agonist = agonists of human TAAR1. Q96RJ0. CHO RD-HGA16 TAAR1, Fluo-8 calcium fluorescence; vehicle wells 0%, saturating PEA agonist 100%. activation, % at 3 µM. 0.99% of 360,000 active;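 active = activation above the mean activation of all test compounds in the run plus 3 SD, cut at about 38% in these data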
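System: CHO RD-HGA16 cells carrying human TAAR1 plus Gα16; Incubation: 17-24 h seeding, 75 min 37 °C dye, 30 min RT; Measured by: Fluo-8 fluorescence, 5 s baseline then 140 s kinetic read; Control set: DMSO and PEA EC100; Replication: single well for each compound.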
OX1R antag-1 = blocks the human orexin 1 receptor. O43613. CHO/OX1R cells, Fluo-8 calcium fluorescence, orexin A. inhibition, % at 5 µM. 0.43% of 330,000 active;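 active = inhibition above its plate's threshold, mean inhibition of all tested compounds on the plate plus 3 SD, cut at about 37% in these data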;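 also: 0% = orexin A challenge wells and 100% = SB-334867-A antagonist wells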
OX1R antag-2 = blocks the human orexin 1 receptor; O43613; 1.8% of 330,000 active; OX1R-expressing cells, FRET antagonist read-out; inhibition, % at 6.6 µM; in the data active = inhibition mostly above about 38%, no sharp cut-off; inactive = mostly below about 40%;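 also: 0% = agonist challenge alone and 100% = reference antagonist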
CHO parental Ca = counter-screen for OX1R antagonists: effect in parental CHO cells; parental CHO-K1, ATP-induced calcium, Fluo-8 fluorescence; inhibition, % at 5.6 µM; 0.63% of 330,000 active;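 active = inhibition above that plate's mean sample inhibition plus 3 SD, cut at about 26% in these data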;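 also: 0% = ATP-challenged DMSO wells and 100% = DMSO wells without ATP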
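Assay system: parental CHO cells; Read-out basis: percent inhibition of ATP-evoked calcium rise, normalized to controls; Benchmarks: ATP and no-ATP DMSO wells; Compound dosing: single nominal dose of 5.6 µM per compound; Signal: Fluo-8 calcium dye fluorescence; Also added: ATP as calcium-mobilizing challenge; Repeats: singlicate.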
TAAR1 ag conf = human TAAR1 agonism, confirmed | 82% of 2,400 active | shares compounds with TAAR1 agonist | activation, % at 3 µM | CHO RD-HGA16 TAAR1, Fluo-8 calcium fluorescence; scaled: DMSO 0%, maximal phenethylamine 100%;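 active = activation above a cutoff set at the run's mean compound activation plus 3 SD, cut at about 39% in these data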
Ga16 ag counter = nonselective agonist in parental cells, TAAR1 agonist counter-screen; shares compounds with TAAR1 agonist; CHO-Ga16 parental, Fluo-8 calcium fluorescence; normalized to maximal ATP response, DMSO zero; activation, % at 3 µM; 50% of 2,400 active;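 active = activation above the run cutoff, the mean activation over all tested wells plus 3 SD, cut at about 12% in these data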;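 also: 0% = DMSO wells and 100% = maximal ATP response on the peak over basal ratio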
TAAR1 desensitize = counter-screen for human TAAR1 agonists: agonists that desensitize TAAR1. shares compounds with TAAR1 agonist. CHO RD-HGA16 hTAAR1, Fluo-8 calcium, beta-PEA response inhibition. inhibition, % at 3 µM. 46% of 2,400 active;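 active = inhibition above the run cutoff, the mean inhibition of all test compounds plus 3 SD, cut at about 49% in these data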;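 also: beta-PEA stimulus applied at its EC80; loss of beta-PEA calcium signal after compound pretreatment read as receptor desensitization; 0% = DMSO with beta-PEA at EC80 and 100% = DMSO alone without agonist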
Ga16 nonsel ant = nonselective Ga16 antagonist in TAAR1 agonist counter-screen | shares compounds with TAAR1 agonist | CHO-Ga16 ATP-induced calcium, Fluo-8 fluorescence | inhibition, % at 3 µM | 39% of 2,400 active | AID 651952;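 active = inhibition above the plate's mean compound inhibition plus 3 SD, computed per plate, cut at about 22% in these data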;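 also: 0% = EC80 ATP with DMSO and 100% = DMSO wells without ATP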
* = called active by the depositor; . = no result shown. A selection: hits, their analogues and other compounds. The true share with any hit is near 4%.

SMILES	TAAR1 antag	TAAR1 agonist	OX1R antag-1	OX1R antag-2	CHO parental Ca	TAAR1 ag conf	Ga16 ag counter	TAAR1 desensitize	Ga16 nonsel ant
COc1cccc(Nc2nc(C(N)COCc3ccccc3)cs2)n1 (stereo not given)	33	59*	.	.	.	80*	11	56*	15
CN(C)C(=O)[C@@H]1C[C@H]1[C@@H](NC(=O)OCc1ccccc1)c1ccccc1	3	3	-25	36	-9	.	.	.	.
COc1ccc(NS(=O)(=O)c2ccc(N3CCCCC3)c(NC(=O)C(C)NC(N)=O)c2)cc1 (stereo not given)	1	1	-7	12	-24	.	.	.	.
CN[C@H]1C[C@@H](c2ccccc2Br)N(C(C)=O)C[C@H]1CO	-16	2	.	.	.	.	.	.	.
O=C(Nc1nc2ccccc2s1)c1ccccc1[N+](=O)[O-]	22	1	-14	-1	-7	.	.	.	.
Cc1oc(S(=O)(=O)N(C)C)cc1C(=O)Nc1ccc(Cl)cc1	-7	27	1	1	5	.	.	.	.
COc1cccc(C(=O)N[C@@H](Cc2cccnc2)C(=O)N2CCC[C@H]2C(=O)NCCc2ccccc2Cl)c1	71*	67*	.	.	.	83*	9	93*	10
COCCCNC(=O)c1ccc([N+](=O)[O-])cc1	-3	5	-6	42	1	.	.	.	.
CCN(CC)CCc1c(C)[nH]c(C(=O)OCc2ccccc2)c1C	26	71*	-5	12	-4	73*	1	74*	2
CC(C)(C)C(=O)NC(=S)NNC(=O)c1ccc(Cl)cc1Cl	104*	202*	63*	0	52*	144*	115*	107*	92*
Cc1cc2nc(NCCCO)n(CC(=O)c3cc(C(C)(C)C)c(O)c(C(C)(C)C)c3)c2cc1C	44	49*	5	17	9	53*	30*	41	34*
CC1(c2ccc3c(c2)OCCO3)NC(=O)N(CC(=O)Nc2ccccc2F)C1=O (stereo not given)	2	16	.	.	.	.	.	.	.
Cc1cc(C)n2nc(C(=O)Nc3ccc(S(=O)(=O)N(C)C)cc3)nc2n1	-19	4	-6	4	4	.	.	.	.
O=C(C(=O)N1CCc2ccccc2C1)c1cn(CC(=O)N2CCCCC2)c2ccccc12	70*	80*	-48	13	-17	102*	2	86*	12
Nc1nc2c(-c3ccc([N+](=O)[O-])cc3)nnn2c2ccccc12	6	0	.	.	.	.	.	.	.
CN1CCN(C(=O)c2cnn3c(C(F)(F)F)cc(-c4cccs4)nc23)CC1	-4	1	-2	20	-4	.	.	.	.
CCN1CCc2c(sc(NC(=O)Cc3ccccc3)c2C(N)=O)C1	-41	16	-6	1	1	.	.	.	.
O=C(NCc1ccccn1)c1cccc(NS(=O)(=O)c2ccc(Br)cc2)c1	3	9	-21	2	-13	.	.	.	.
CC1(C(=O)NCc2ccco2)CCN1C(=O)C1(c2ccccc2)CC1 (stereo not given)	-11	0	.	.	.	.	.	.	.
Cc1cccc(OCCCN2CCC(C(O)(c3ccccc3)c3ccccc3)CC2)c1	38	41*	.	.	.	32	16*	27	30*
CCCCc1c(-c2ccccc2OC)ncn1CCc1ccccc1	34	61*	.	.	.	77*	12*	66*	27*
COC(=O)[C@@]1(Cc2ccc(F)cc2)[C@H]2c3cc(C(=O)N4CCCC4)n(CCc4ccccn4)c3C[C@H]2CN1C(=O)c1ccccc1	16	88*	-20	6	-26	53*	14*	2	16
CC(=O)Nc1cccc(C(=O)OCc2csc(CC(=O)Nc3ccccc3C)n2)c1	28	5	16	4	-35	.	.	.	.

Source: PubChem BioAssay
